ChEMBL document CHEMBL4364297, “Probing the Ligand-Binding Pocket of BTN3A1” (J Med Chem, 2019)
pEC50, pIC50: −log10 of the molar value. The source made the active and inactive calls. The calls are words filed in the database; no cut-off is given here.

How the values were obtained:
[1] = target: T1, Butyrophilin subfamily 3 member A1 (Homo sapiens, UniProt O00481); assay: (§1) Activation of BTN3A1 in human PBMC-derived Vgamma9/Vdelta2 T cells assessed as induction of IL2-stimulated cell proliferation by measuring increase in CD3+ cells preincubated for 3 days followed by 11 days incubation post compound washout and subsequent IL2 stimulation for every 3 days measured after 14 days by flow cytometry; assay type: cell-based
Target sequence in this assay (O00481 whole entry): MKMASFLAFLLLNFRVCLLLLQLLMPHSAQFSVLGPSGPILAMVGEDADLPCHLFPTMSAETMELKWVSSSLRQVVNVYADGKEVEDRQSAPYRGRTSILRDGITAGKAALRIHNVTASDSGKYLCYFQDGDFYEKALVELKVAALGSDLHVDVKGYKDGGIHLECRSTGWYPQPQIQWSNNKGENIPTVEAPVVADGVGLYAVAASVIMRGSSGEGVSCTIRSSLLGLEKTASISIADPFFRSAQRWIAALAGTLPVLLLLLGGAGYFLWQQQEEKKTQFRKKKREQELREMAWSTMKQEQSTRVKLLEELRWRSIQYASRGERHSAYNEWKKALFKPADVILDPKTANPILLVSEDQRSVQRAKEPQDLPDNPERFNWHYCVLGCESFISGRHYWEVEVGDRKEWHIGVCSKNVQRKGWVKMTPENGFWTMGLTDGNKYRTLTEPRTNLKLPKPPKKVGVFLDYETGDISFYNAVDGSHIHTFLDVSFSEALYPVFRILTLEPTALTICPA

[2] = target: T1, Butyrophilin subfamily 3 member A1; assay: Activation of BTN3A1 in human PBMC-derived Vgamma9/Vdelta2 T cells assessed as induction of IL2-stimulated IFNgamma production measured after 48 hrs by ELISA; settings: for pEC50: read-out: EC50
Target sequence in this assay (O00481 whole entry): as above

[3] = target: T1, Butyrophilin subfamily 3 member A1; assay: as §1, with “CD3+ cells at 10 uM preincubated for” for “CD3+ cells preincubated for”, “flow cytometry relative to control” for “flow cytometry”; assay type: cell-based
Target sequence in this assay (O00481 30-513 limits assumed): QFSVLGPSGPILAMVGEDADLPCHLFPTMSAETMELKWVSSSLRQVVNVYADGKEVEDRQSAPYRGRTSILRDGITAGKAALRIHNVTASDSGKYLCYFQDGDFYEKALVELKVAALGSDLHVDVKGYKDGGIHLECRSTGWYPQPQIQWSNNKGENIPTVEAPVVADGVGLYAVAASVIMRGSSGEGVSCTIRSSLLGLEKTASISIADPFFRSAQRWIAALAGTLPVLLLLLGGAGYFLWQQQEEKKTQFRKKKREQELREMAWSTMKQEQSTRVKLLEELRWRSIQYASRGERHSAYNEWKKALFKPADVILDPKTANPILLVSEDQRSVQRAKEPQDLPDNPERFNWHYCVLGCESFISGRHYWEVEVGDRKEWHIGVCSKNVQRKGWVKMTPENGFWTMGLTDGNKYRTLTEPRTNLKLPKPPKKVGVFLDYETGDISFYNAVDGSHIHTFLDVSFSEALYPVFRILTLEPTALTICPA

[4] = Drug uptake in human PBMC assessed as parent compound remaining at 10 uM measured after 24 hrs by UPLC-MS analysis; assay type: ADME, cell-based; settings: PBMC (peripheral blood mononuclear cells), read-out: Drug uptake
Outline: (§2)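 Compound at 10 μM final was added to human PBMCs (1,000,000 cells/mL) suspended in T cell media and incubated. The supernatant was collected and stored at –20 °C, then analysed by UPLC-MS on a C18 column (25% to 80% acetonitrile over 8 min). The integrated molecular-ion signal is reported relative to t = 0.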

[5] = Drug uptake in T cell media assessed as parent compound remaining at 10 uM measured after 48 hrs by UPLC-MS analysis
Outline: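 This was the cell-free control. Compound at 10 μM final was held in T cell media without PBMCs, and loss of the parent compound was followed over time. Supernatant was analysed by UPLC-MS on a C18 column (25% to 80% acetonitrile gradient over 8 min). The molecular-ion integral is expressed relative to t = 0.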

[6] = target: T1, Butyrophilin subfamily 3 member A1; assay: as §1, with “CD3+ cells up to 100 uM preincubated for” for “CD3+ cells preincubated for”; assay type: cell-based
Target sequence in this assay (O00481 30-513 limits assumed): as above

[7] = Drug uptake in human PBMC assessed as parent compound remaining at 10 uM measured after 6 hrs by UPLC-MS analysis; assay type: ADME, cell-based; settings: PBMC (peripheral blood mononuclear cells), read-out: Drug uptake; outline: as §2
[8] = target: T1, Butyrophilin subfamily 3 member A1; assay: as §1, with “CD3+ cells at 0.1 uM preincubated for” for “CD3+ cells preincubated for”, “flow cytometry relative to control” for “flow cytometry”; assay type: cell-based
Target sequence in this assay (O00481 30-513 limits assumed): as above

[9] = target: T1, Butyrophilin subfamily 3 member A1; assay: Displacement of GDP-BODIPY from C-terminal 6His-tagged BTN3A1 B30.2 domain (unknown origin) expressed in Escherichia coli BL21 (DE) measured after 60 mins by fluorescence polarization assay
Target sequence in this assay (O00481 whole entry): as the sequence (O00481 whole entry) above

[10] = target: T1, Butyrophilin subfamily 3 member A1; assay: Displacement of GDP-BODIPY from C-terminal 6His-tagged BTN3A1 full […] domain (unknown origin) expressed in Escherichia coli BL21 (DE) measured after 60 mins by fluorescence polarization assay
Target sequence in this assay (O00481 whole entry): as above

[11] = target: Butyrophilin subfamily 3 member A1 (Homo sapiens, UniProt O00481, R448A); assay: Displacement of GDP-BODIPY from C-terminal 6His-tagged BTN3A1 R448A mutant (unknown origin) expressed in Escherichia coli BL21 (DE) measured after 60 mins by fluorescence polarization assay
[12] = target: Butyrophilin subfamily 3 member A1 (Homo sapiens, UniProt O00481, R499A); assay: Displacement of GDP-BODIPY from C-terminal 6His-tagged BTN3A1 R499A mutant (unknown origin) expressed in Escherichia coli BL21 (DE) measured after 60 mins by fluorescence polarization assay
[13] = target: Butyrophilin subfamily 3 member A1 (Homo sapiens, UniProt O00481, R442A); assay: Displacement of GDP-BODIPY from C-terminal 6His-tagged BTN3A1 R442A mutant (unknown origin) expressed in Escherichia coli BL21 (DE) measured after 60 mins by fluorescence polarization assay
[14] = target: Butyrophilin subfamily 3 member A1 (Homo sapiens, UniProt O00481, W421A); assay: Displacement of GDP-BODIPY from C-terminal 6His-tagged BTN3A1 W421A mutant (unknown origin) expressed in Escherichia coli BL21 (DE) measured after 60 mins by fluorescence polarization assay
[15] = target: Butyrophilin subfamily 3 member A1 (Homo sapiens, UniProt O00481, M424A); assay: Displacement of GDP-BODIPY from C-terminal 6His-tagged BTN3A1 M424A mutant (unknown origin) expressed in Escherichia coli BL21 (DE) measured after 60 mins by fluorescence polarization assay
Outline: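 GDP-BODIPY probe (750 nM final) was incubated with 10 μM mutant BTN3A1 full intracellular domain in 100 mM NaCl, 50 mM Tris, 5 mM β-mercaptoethanol, pH 7.5. Test ligand was added at varying concentrations, and plates were kept 60 min in the dark. FP was read at 485/535 nm in triplicate, with at least 3 independent experiments. Probe in buffer served as the negative control and probe with protein as the positive control. IC50 was obtained by 4-parameter nonlinear regression.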

Sequence of Butyrophilin subfamily 3 member A1 (Homo sapiens, UniProt O00481, R499A) (O00481 30-513 R499A limits assumed): as the sequence (O00481 30-513 limits assumed) above, with R470A counted along it
Sequence of Butyrophilin subfamily 3 member A1 (Homo sapiens, UniProt O00481, R442A) (O00481 30-513 R442A limits assumed): as the sequence (O00481 30-513 limits assumed) above, with R413A counted along it
Sequence of Butyrophilin subfamily 3 member A1 (Homo sapiens, UniProt O00481, M424A) (O00481 30-513 M424A limits assumed): as the sequence (O00481 30-513 limits assumed) above, with M395A counted along it
Sequence of Butyrophilin subfamily 3 member A1 (Homo sapiens, UniProt O00481, W421A) (O00481 30-513 W421A limits assumed): as the sequence (O00481 30-513 limits assumed) above, with W392A counted along it
Sequence of Butyrophilin subfamily 3 member A1 (Homo sapiens, UniProt O00481, R448A) (O00481 30-513 R448A limits assumed): as the sequence (O00481 30-513 limits assumed) above, with R419A counted along it

Structure (SMILES): C/C(=C\CCCCP(=O)(OCOC(=O)C(C)(C)C)OCOC(=O)C(C)(C)C)CO
- EC50 [1]: Not Active
- EC50 [2]: Not Active
- Activity [3]: 28.1%
- remaining at 24 h, 10 µM [4]: < 1%
- Drug uptake [5]: 44%
- Activity [6]: inactive
- remaining at 6 h, 10 µM [7]: 44%

Structure (SMILES): C/C(=C\CCP(=O)(OCOC(=O)C(C)(C)C)OCOC(=O)C(C)(C)C)CO
- pEC50 [2]: 7.82
- Activity [8]: Active
- remaining at 24 h, 10 µM [4]: < 1%
- Drug uptake [5]: 63%
- remaining at 6 h, 10 µM [7]: 58%

Structure (SMILES): COP(=O)(CCCC/C=C(\C)CO)OC
- Activity [6]: inactive

Structure (SMILES): C/C(=C\CCP(=O)(O)OP(=O)(O)O)CO
- pEC50 [2]: 8.70
- pIC50 [9]: 5.10
- pIC50 [10]: 5.10

Structure (SMILES): C/C(=C\CCP(=O)(O)O)CO
- pEC50 [2]: 5.47
- pIC50 [11]: 2.41
- pIC50 [12]: 2.42
- pIC50 [13]: 2.49
- pIC50 [14]: 2.50
- pIC50 [15]: 2.47
- pIC50 [9]: 2.59
- pIC50 [10]: 2.41

Structure (SMILES): C/C(=C\CCP(=O)(CP(=O)(OCOC(=O)C(C)(C)C)OCOC(=O)C(C)(C)C)OCOC(=O)C(C)(C)C)CO (centres undefined)
- pEC50 [2]: < 6.00

Structure (SMILES): C/C(=C\CCP(=O)(O)CP(=O)(O)O)CO
- pEC50 [2]: < 4.00
- pIC50 [9]: 3.99

Structure (SMILES): C/C(=C\COP(=O)(O)OP(=O)(O)O)CO
- Activity [8]: 64%

Structure (SMILES): O=P([O-])([O-])OP(=O)([O-])[O-].[Na+].[Na+].[Na+].[Na+] [SODIUM PYROPHOSPHATE]
- EC50 [2]: Not Active

Structure (SMILES): C/C(=C\CCCCP(=O)([O-])[O-])CO.[Na+].[Na+]
- EC50 [1]: Not Active
- EC50 [2]: Not Active
- pIC50 [11]: 2.34
- pIC50 [12]: 2.43
- pIC50 [13]: 2.46
- Activity [6]: inactive
- pIC50 [14]: 2.49
- pIC50 [15]: 2.27
- pIC50 [10]: 2.97

Structure (SMILES): CC(C)=CCCCCP(=O)(OCOC(=O)C(C)(C)C)OCOC(=O)C(C)(C)C
- Activity [6]: inactive
